The text below walks through data of ChEMBL document CHEMBL3585278, “Effect of deuteration on metabolism and clearance of Nerispirdine (HP184) and AVE5638” (Bioorg Med Chem, 2015).

For orientation: AUC(0-t) means exposure summed from dosing to a finite time, without extrapolation to infinity. Low values mean less exposure, high ones more exposure. As a reminder, the AUC is the area under the concentration-time curve, a measure of exposure. High values mean more exposure, low ones less exposure. For orientation: half-life means the time needed for the level to fall by half in the phase considered. A higher half-life goes with slow decline. Broadly, the Tmax is the time from dosing to the highest level. Broadly, the Cmax is the maximum level reached in the sampled fluid or tissue.

For data set [1], the system named is Liver microsome. Put plainly: Drug metabolism in human liver microsomes assessed as metabolic reaction rate at 10 uM measured up to 3 hrs by LC-MS/MS analysis. In kind it is ADME. The essentials: (§1)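 Human liver S9 fraction, liver microsomes or hepatocytes were incubated with substrate or its deuterated analogue at 1 and 10 µM, with or without an NADPH-generating system. Substrate depletion over time was followed. Reaction rate was given as nmol/min/mg for S9 and microsomes, and nmol/min per 10^6 cells for hepatocytes.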

In data set [2] the test system is Hepatocyte. Put plainly: Drug metabolism in human hepatocytes assessed as metabolic reaction rate at 10 uM measured per 10^6 cells up to 3 hrs by LC-MS/MS analysis. In kind it is ADME, cell-based. The essentials:
as §1

The subject of data set [3] is Liver. In words: Drug metabolism in human liver S9 fraction assessed as metabolic reaction rate at 10 uM measured up to 3 hrs by LC-MS/MS analysis. In kind it is ADME, subcellular. As to conditions: s9, 3 h. The essentials: as §1
Data set [4] deals with Liver microsome. In words: Drug metabolism in human liver microsomes assessed as metabolic reaction rate at 1 uM measured up to 3 hrs by LC-MS/MS analysis. The data set is classed as ADME. The method, boiled down: as §1
A general note: Liver microsomes are a subcellular fraction often used to study metabolism.

In data set [5] the test system is Hepatocyte. Put plainly: Drug metabolism in human hepatocytes assessed as metabolic reaction rate at 1 uM measured per 10^6 cells up to 3 hrs by LC-MS/MS analysis. The data set is classed as ADME, cell-based. The essentials: as §1
The test system of data set [6] is Liver. Put plainly: Drug metabolism in human liver S9 fraction assessed as metabolic reaction rate at 1 uM measured up to 3 hrs by LC-MS/MS analysis. The data set is classed as ADME, subcellular. As to conditions: s9, 3 h. The method, boiled down: as §1
In data set [7] the test system is Rattus norvegicus. Put plainly: In vivo drug formation in Sprague-Dawley rat treated with Nerispirdine at 20 mg/kg, po up to 48 hrs by LC-MS/MS analysis. The data set is classed as ADME, organism-based. The essentials:
(§2)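 Male Sprague–Dawley rats, 5 per compound, were dosed orally at 20 mg/kg with parent or d14 analogue. Plasma collected at several times up to 48 h was analysed by LC–MS/MS for parent, N-depropylated metabolite and carboxylic acid metabolite, giving concentration–time profiles.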

Data set [8] deals with Hepatocyte. Put plainly: Drug formation in human hepatocytes treated with Nerispirdine at 2 to 10 uM up to 24 hrs by LC-MS/MS analysis. In kind it is ADME, cell-based. The method, boiled down: (§3)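 Plated human hepatocytes (two preparations) were incubated with parent or d14 analogue at 2 or 10 µM. Aliquots taken at several times up to 24 h were assayed by LC–MS/MS for parent, N-depropylated metabolite and carboxylic acid metabolite. Clearance was expressed as mL/h per 10^6 cells.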

The subject of data set [9] is Liver microsome. Put plainly: Drug formation in human liver microsomes treated with (3-Fluoro-pyridin-4-yl)-(3-methyl-indol-1-yl)-propylamine-d14 formation at 5 uM up to 30 mins by LC-MS/MS analysis.
The subject of data set [10] is Hepatocyte. Put plainly: Drug formation in human hepatocytes treated with (3-Fluoro-pyridin-4-yl)-(3-methyl-indol-1-yl)-propylamine-d14 at 2 to 10 uM up to 24 hrs by LC-MS/MS analysis. The data set is classed as ADME, cell-based. The essentials:
as §3

Data set [11] has as its system Rattus norvegicus. In words: In vivo drug formation in Sprague-Dawley rat treated with (3-Fluoro-pyridin-4-yl)-(3-methyl-indol-1-yl)-propylamine-d14 at 20 mg/kg, po up to 48 hrs by LC-MS/MS analysis. In kind it is ADME, organism-based. The essentials:
as §2

A short description of data set [12]: AUClast in Sprague-Dawley rat at 20 mg/kg, po by LC-MS/MS analysis. Set-up: dose 20 mg/kg, route oral, time 0 - last. The following applies: in vivo. The data set is classed as ADME, organism-based. The essentials:
(§4)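 Male Sprague–Dawley rats (5 per compound) received 20 mg/kg orally of parent or d14 analogue. Plasma was sampled at several times up to 48 h and assayed by LC–MS/MS. Tmax is reported with a range; Cmax, AUClast, AUC and t1/2 were derived from plasma concentration–time data.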

For data set [13], the system named is Hepatocyte. In words: Drug metabolism in human hepatocytes assessed as 1-(3-fluoropyridin-4-ylamino)-1H-indole-3-carboxylic acid formation at 2 to 10 uM up to 24 hrs by LC-MS/MS analysis. The data set is classed as ADME, cell-based. The essentials:
as §3

For data set [14], the system named is Liver microsome. In words: Clearance in human liver microsomes assessed as initial mean metabolism rate at 5 uM at protein concentration of 1 mg/ml measured per mg protein up to 30 mins by LC-MS/MS analysis. In kind it is ADME. The following applies: 0.5 h. The method, boiled down: (§5)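 Human liver microsomes at 0.25, 0.5 or 1 mg protein/mL were incubated with 5 µM substrate (parent or d14 analogue). Aliquots taken at several times up to 30 min were assayed by LC–MS/MS for parent and N-depropylated metabolite. Initial mean metabolism rate was given as nmol/min/mg protein.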

Data set [15] deals with Rattus norvegicus. In words: In vivo drug metabolism in Sprague-Dawley rat assessed as 1-(3-fluoropyridin-4-ylamino)-1H-indole-3-carboxylic acid formation at 20 mg/kg, po up to 48 hrs by LC-MS/MS analysis. The data set is classed as ADME, organism-based. The essentials: as §2
For data set [16], the system named is Liver microsome. Put plainly: Clearance in human liver microsomes assessed as initial mean metabolism rate at 5 uM at protein concentration of 0.25 mg/ml measured per mg protein up to 30 mins by LC-MS/MS analysis. As to conditions: 0.5 h. The data set is classed as ADME. The essentials: as §5
The test system of data set [17] is Liver microsome. In words: Clearance in human liver microsomes assessed as initial mean metabolism rate at 5 uM at protein concentration of 0.5 mg/ml measured per mg protein up to 30 mins by LC-MS/MS analysis. The data set is classed as ADME. The following applies: 0.5 h. The method, boiled down: as §5
In data set [18] the test system is Hepatocyte. In words: Clearance in human hepatocytes at 2 uM measured per 10^6 cells up to 24 hrs by LC-MS/MS analysis. The data set is classed as ADME, cell-based. The essentials: as §3
Data set [19] concerns Hepatocyte. Put plainly: Clearance in human hepatocytes at 10 uM measured per 10^6 cells up to 24 hrs by LC-MS/MS analysis. In kind it is ADME, cell-based. The essentials: as §3
Data set [20] concerns Liver microsome. Put plainly: Drug metabolism in human liver microsomes assessed as 1-(3-fluoropyridin-4-ylamino)-1H-indole-3-carboxylic acid-d4 formation at 5 uM up to 30 mins by LC-MS/MS analysis.
The nature of data set [21]: AUC in Sprague-Dawley rat at 20 mg/kg, po by LC-MS/MS analysis. As to conditions: in vivo. The data set is classed as ADME, organism-based. The essentials: as §4
Data set [22] has as its system Hepatocyte. Put plainly: Drug metabolism in human hepatocytes assessed as 1-(3-fluoropyridin-4-ylamino)-1H-indole-3-carboxylic acid-d4 formation at 2 to 10 uM up to 24 hrs by LC-MS/MS analysis. The data set is classed as ADME, cell-based. The method, boiled down: as §3
Data set [23] in a line: Half-life in Sprague-Dawley rat at 20 mg/kg, po by LC-MS/MS analysis. As to conditions: in vivo. The data set is classed as ADME, organism-based. The method, boiled down:
as §4

The nature of data set [24]: Tmax in Sprague-Dawley rat at 20 mg/kg, po by LC-MS/MS analysis. The data set is classed as ADME, organism-based. As to conditions: in vivo. The essentials: as §4
Data set [25] deals with Rattus norvegicus. Put plainly: In vivo drug metabolism in Sprague-Dawley rat assessed as 1-(3-fluoropyridin-4-ylamino)-1H-indole-3-carboxylic acid-d4 formation at 20 mg/kg, po up to 48 hrs by LC-MS/MS analysis. In kind it is ADME, organism-based. The method, boiled down:
as §2

Data set [26] in a line: Cmax in Sprague-Dawley rat at 20 mg/kg, po by LC-MS/MS analysis. In kind it is ADME, organism-based. More on the design: dose 20 mg/kg, route oral. The following applies: in vivo. The method, boiled down:
as §4

Data set [27] relates to Liver microsome. Put plainly: Drug formation in human liver microsomes treated with Nerispirdine at 5 uM up to 30 mins by LC-MS/MS analysis.
Data set [28] concerns Liver microsome. Put plainly: Drug metabolism in human liver microsomes assessed as N-(3-fluoropyridin-4-yl)-3-methyl-1H-indol-1-amine formation at 5 uM up to 30 mins by LC-MS/MS analysis.
Data set [29] concerns Rattus norvegicus. Put plainly: In vivo drug metabolism in Sprague-Dawley rat assessed as N-(3-fluoropyridin-4-yl)-3-methyl-1H-indol-1-amine formation at 20 mg/kg, po up to 48 hrs by LC-MS/MS analysis. In kind it is ADME, organism-based. The method, boiled down: as §2
In data set [30] the test system is Rattus norvegicus. In words: In vivo drug metabolism in Sprague-Dawley rat assessed as (3-Fluoro-pyridin-4-yl)-(3-methyl-indol-1-yl)-amine-d7 formation at 20 mg/kg, po up to 48 hrs by LC-MS/MS analysis. The data set is classed as ADME, organism-based. The method, boiled down:
as §2

The test system of data set [31] is Hepatocyte. Put plainly: Drug metabolism in human hepatocytes assessed as N-(3-fluoropyridin-4-yl)-3-methyl-1H-indol-1-amine formation at 2 to 10 uM up to 24 hrs by LC-MS/MS analysis. In kind it is ADME, cell-based. The method, boiled down: as §3

For the molecule `NCc1cccc(C2CCN(C(=O)c3ccc(C#Cc4ccccc4F)o3)CC2)c1`, the Drug metabolism amounted to 0.0215 nmol/min/mg in data set [1]; 0.016 nmol/min/10^6 cells in data set [2]; 0.0238 nmol/min/mg in data set [3]; 0.0201 nmol/min/mg in data set [4]; 0.0143 nmol/min/10^6 cells in data set [5]; 0.0219 nmol/min/mg in data set [6].
With `O=C(O)c1cn(Nc2ccncc2F)c2ccccc12`, the Drug metabolism result in data set [7] and in [8] was “metabolite_detected” throughout.
Take `[2H]C([2H])(N)c1cccc(C2CCN(C(=O)c3ccc(C#Cc4ccccc4F)o3)CC2)c1`: the Drug metabolism in data set [1] was found to be 0.0045 nmol/min/mg; in [2], 0.0081 nmol/min/10^6 cells; in data set [3] it was 0.0043 nmol/min/mg; in data set [4] it was 0.0048 nmol/min/mg; in [5] it was 0.0143 nmol/min/10^6 cells; in data set [6], 0.0081 nmol/min/mg.
Consider `[2H]c1cc2c(C([2H])([2H])[2H])c([2H])n(Nc3ccncc3F)c2c([2H])c1[2H]`, for which the Drug metabolism result in data set [9], in data set [10] and in data set [11] was “metabolite_detected” throughout.
`[2H]c1cc2c(C([2H])([2H])[2H])c([2H])n(N(c3ccncc3F)C([2H])([2H])C([2H])([2H])C([2H])([2H])[2H])c2c([2H])c1[2H]`: in [12], the AUC(0-t) turned out to be 3670 ng·h/mL. Besides, the Drug metabolism entry in data set [13] is reported as “metabolite_detected”; in data set [15], “metabolite_detected”; in [20], “metabolite_notdetected”; in data set [22] it was “metabolite_detected”; in data set [25], “metabolite_detected”. The metabolic rate in [14] worked out at 0.217 nmol/min/mg; in data set [17], 0.638 nmol/min/mg. Also, the metabolism rate in data set [16] came to 0.42 nmol/min/mg. Further, the CLint in [18] worked out at 0.572 mL/h/10^6 cells; in [19], 0.196 mL/h/10^6 cells. Further, the exposure (AUC) in data set [21] came to 3800 ng·h/mL. For the same molecule, in [23], the half-life is 11.1 h. Also, the time to peak (Tmax) in data set [24] was found to be 0.5 h. For the same molecule, the peak level in data set [26] (Cmax) was 971 ng/mL.
In the case of `[2H]c1cc2c(C(=O)O)c([2H])n(Nc3ccncc3F)c2c([2H])c1[2H]`, the Drug metabolism result in data set [10] and in data set [11] was “metabolite_detected” in each case.
With `Cc1cn(Nc2ccncc2F)c2ccccc12`, the Drug metabolism entry in data set [7], in [8] and in data set [27] was “metabolite_detected” throughout.
`CCCN(c1ccncc1F)n1cc(C)c2ccccc21` [NERISPIRDINE]: in data set [12], the area under the curve AUC(0-t) was 4070 ng·h/mL. The results for the metabolic rate in [14] and in data set [17] were 0.253 nmol/min/mg and 0.346 nmol/min/mg, respectively. In addition, the Drug metabolism result in data set [28], in data set [29], in data set [30] and in data set [31] was “metabolite_detected” in each case. In [16], the metabolism rate was found to be 1.15 nmol/min/mg. Also, the CLint was determined as 0.415 mL/h/10^6 cells in [18] and 0.2 mL/h/10^6 cells in [19]. Besides, in data set [21], the AUC worked out at 4180 ng·h/mL. In data set [23], this molecule gave a half-life of 10.2 h. In [24], the time to peak (Tmax) stood at 1 h. In data set [26], the maximum concentration (Cmax) came out at 822 ng/mL.
